Data set [1] can be described thus: Partition coefficient in RBCs. The data set is classed as ADME, cell-based. The following applies: erythrocyte.
Data set [2] in a line: Cmax in mouse brain at 50 mg/kg, ip administered as single dose. The arrangement: dose 50 mg/kg, route intraperitoneal. The data set is classed as ADME, organism-based.
Data set [3] in a line: Metabolic stability in rat hepatocytes assessed as intrinsic clearance up to 45 mins by LC/MS/MS analysis. It counts as ADME, cell-based, Liver, Hepatocyte.
The nature of data set [4]: Protein binding in human plasma at pH 7.4 after 4 hrs. It counts as ADME, cell-free. The following applies: read-out: PPB (converted).
Another data set is described as follows: in vivo. The following applies: mouse, brain, ip, 50 mg/kg.
A short description of data set [5]: Metabolic stability in human assessed as compound remaining plasma after 4 hrs. It counts as ADME, cell-free. The following applies: read-out: Stability.
Data set [6] can be described thus: Metabolic stability in rat liver microsomes assessed as intrinsic clearance up to 45 mins by LC/MS/MS analysis. It counts as ADME, Microsome.
Data set [7] deals with Trypanosoma brucei brucei. In words: Antiparasitic activity against Trypanosoma brucei brucei LAB 110 EATRO infected in mouse assessed as mean survival days at 50 mg/kg/day, ip bid for 4 days administered on 1st day of infection and measured through day 40 post infection. It counts as functional. The following applies: route intraperitoneal.
Data set [8] is described as follows: Permeability of the compound after 4 hrs by PAMPA assay. The data set is classed as ADME. The following applies: read-out: permeability.
A short description of data set [9]: Cmax in mouse blood at 50 mg/kg, ip administered as single dose. It counts as ADME, organism-based. On the set-up: dose 50 mg/kg, route intraperitoneal.
Data set [10] is described as follows: Permeability across basolateral to apical side of human Caco2 cells. The data set is classed as ADME, cell-based. The following applies: Caco-2, read-out: permeability.
Data set [11] can be described thus: Half life in mouse at 50 mg/kg, ip administered as single dose. It counts as ADME, organism-based. On the set-up: dose 50 mg/kg, route intraperitoneal. The following applies: in vivo.
In a further data set the target is Cytochrome P450 2D6 (Homo sapiens, UniProt P10635). Kind of data set: (§1) Inhibition of human cytochrome P450 2D6.
Another data set has as its target Cytochrome P450 2C19 (Homo sapiens, UniProt P33261). In words: (§2) Inhibition of human cytochrome P450 2C19.
Data set [12] has as its system Trypanosoma brucei brucei. Kind of data set: Antiparasitic activity against Trypanosoma brucei brucei LAB 110 EATRO infected in mouse assessed as parasitemia cure incidence at 50 mg/kg/day, ip bid for 4 days administered on 1st day of infection and measured through day 40 post infection. The data set is classed as functional, organism-based. The gist of the method:
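Mice, groups of five, infected i.p. on day 0 with 2.5 × 10^5 parasites; dosing from day 1 at 50 mg/kg/day i.p., given either once daily for 7 days or split twice daily for 4 days. Treatment controls got pentamidine 2 mg/kg QD i.p. for 4 days. Read-out was microscopy of ≥20 fields of wet blood smears twice weekly to day 40; cure means no parasites.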

The nature of data set [13]: Kinetic solubility in phosphate-buffered saline at pH 7.4 after 16 to 24 hrs by UV spectrophotometry.
Another data set deals with Cytochrome P450 2C9 (Homo sapiens, UniProt P11712). Kind of data set: (§3) Inhibition of human cytochrome P450 2C9.
The test system of data set [14] is Trypanosoma brucei brucei. In words: Antiparasitic activity against Trypanosoma brucei brucei STIB 795 infected in mouse assessed as mean survival days at 50 mg/kg, ip qd for 4 days administered on 3rd day of infection (reference value: 6.75 days). The data set is classed as functional. The following applies: route intraperitoneal.
Data set [15] in a line: AUC in mouse brain at 50 mg/kg, ip administered as single dose. It counts as ADME, organism-based. The arrangement: dose 50 mg/kg, route intraperitoneal.
Data set [16] is described as follows: Metabolic stability in human liver microsomes assessed as intrinsic clearance up to 45 mins by LC/MS/MS analysis. The data set is classed as ADME, Microsome.
Data set [17] is described as follows: Metabolic stability in human hepatocytes assessed as intrinsic clearance up to 45 mins by LC/MS/MS analysis. It counts as ADME, cell-based, Liver, Hepatocyte.
Data set [18] in a line: Permeability across apical to basolateral side of human Caco2 cells. The data set is classed as ADME, cell-based. The following applies: Caco-2, read-out: permeability.
The nature of data set [19]: Protein binding in mouse plasma at pH 7.4 after 4 hrs. It counts as ADME, cell-free. The following applies: read-out: PPB (converted).
The nature of data set [20]: AUC in mouse blood at 50 mg/kg, ip administered as single dose. The data set is classed as ADME, organism-based. The arrangement: dose 50 mg/kg, route intraperitoneal.
Data set [21] in a line: Metabolic stability in rat whole blood assessed as compound remaining. It counts as ADME, tissue-based.
Data set [22] has as its system Trypanosoma brucei rhodesiense. In words: Antiparasitic activity against Trypanosoma brucei rhodesiense STIB 900 clone after 72 hrs by Alamar blue assay. The data set is classed as functional, organism-based. The following applies: STIB 900, 72 h.
Data set [23] can be described thus: Metabolic stability in rat plasma assessed as compound remaining after 4 hrs. The data set is classed as ADME, cell-free. The following applies: read-out: Stability.
The target in a further data set is T1, Cytochrome P450 1A2 (Homo sapiens, UniProt P05177).
T1 sequence (P05177 whole entry): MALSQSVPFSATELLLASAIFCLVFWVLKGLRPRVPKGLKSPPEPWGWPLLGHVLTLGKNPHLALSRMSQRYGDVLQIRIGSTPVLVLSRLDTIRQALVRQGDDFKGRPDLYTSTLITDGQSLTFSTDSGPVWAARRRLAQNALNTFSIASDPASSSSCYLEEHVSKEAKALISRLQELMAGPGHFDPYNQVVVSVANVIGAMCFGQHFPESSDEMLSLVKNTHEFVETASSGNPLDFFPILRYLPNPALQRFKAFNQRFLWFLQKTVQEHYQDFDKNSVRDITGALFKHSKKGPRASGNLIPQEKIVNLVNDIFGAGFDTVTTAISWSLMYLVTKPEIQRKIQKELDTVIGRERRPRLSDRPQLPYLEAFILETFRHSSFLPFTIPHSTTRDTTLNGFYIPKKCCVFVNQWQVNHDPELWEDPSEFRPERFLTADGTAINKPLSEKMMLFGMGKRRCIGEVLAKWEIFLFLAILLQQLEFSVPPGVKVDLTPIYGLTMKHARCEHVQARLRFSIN
Kind of data set: (§4) Inhibition of human cytochrome P450 1A2.

A further data set concerns the target Cytochrome P450 3A4 (Homo sapiens, UniProt P08684). Kind of data set: (§5) Inhibition of human cytochrome P450 3A4.
The test system of data set [24] is Trypanosoma brucei brucei. In words: Antiparasitic activity against Trypanosoma brucei brucei LAB 110 EATRO infected in mouse assessed as mean survival days at 50 mg/kg/day, ip administered on 1st day of infection and measured through day 40 post infection. The following applies: route intraperitoneal.
The subject of data set [25] is Trypanosoma brucei brucei. Kind of data set: Antiparasitic activity against Trypanosoma brucei brucei LAB 110 EATRO infected in mouse assessed as mean survival days at 2 mg/kg, ip qd for 4 days administered on 1st day of infection and measured through day 40 post infection. The data set is classed as functional. The following applies: route intraperitoneal. The gist of the method:
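Mice in groups of five, infected i.p. on day 0 with 2.5 × 10^5 T. b. brucei LAB 110 EATRO parasites; i.p. dosing began day 1. Parasitemia checked twice weekly by microscopy of at least 20 fields of wet blood smears through day 40, with animals considered cured only when clear through day 40.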

Data set [26] relates to Trypanosoma brucei brucei. In words: Antiparasitic activity against Trypanosoma brucei brucei LAB 110 EATRO infected in mouse assessed as parasitemia cure incidence at 2 mg/kg, ip qd for 4 days administered on 1st day of infection and measured through day 40 post infection. It counts as functional, organism-based. On the set-up: dose 2 mg/kg.
Another data set addresses CYP2D6 (Homo sapiens, UniProt P10635). The description is as §1. The following applies: human.
The target of another data set is CYP2C19 (Homo sapiens, UniProt P33261). The description is as §2. The following applies: human.
A further data set has as its target CYP2C9 (Homo sapiens, UniProt P11712). The description is as §3. The following applies: human.
A further data set concerns the target T2, CYP1A2 (Homo sapiens, UniProt P05177).
T2 sequence (P05177 whole entry): T1 sequence (P05177 whole entry)
The description is as §4. The following applies: human.

For the next data set, the target named is CYP3A4 (Homo sapiens, UniProt P08684). The data set is described as §5. The following applies: human.

Structures are written as SMILES. Active and inactive are the calls of the source.

Chain of Cytochrome P450 2D6 (P10635 whole entry): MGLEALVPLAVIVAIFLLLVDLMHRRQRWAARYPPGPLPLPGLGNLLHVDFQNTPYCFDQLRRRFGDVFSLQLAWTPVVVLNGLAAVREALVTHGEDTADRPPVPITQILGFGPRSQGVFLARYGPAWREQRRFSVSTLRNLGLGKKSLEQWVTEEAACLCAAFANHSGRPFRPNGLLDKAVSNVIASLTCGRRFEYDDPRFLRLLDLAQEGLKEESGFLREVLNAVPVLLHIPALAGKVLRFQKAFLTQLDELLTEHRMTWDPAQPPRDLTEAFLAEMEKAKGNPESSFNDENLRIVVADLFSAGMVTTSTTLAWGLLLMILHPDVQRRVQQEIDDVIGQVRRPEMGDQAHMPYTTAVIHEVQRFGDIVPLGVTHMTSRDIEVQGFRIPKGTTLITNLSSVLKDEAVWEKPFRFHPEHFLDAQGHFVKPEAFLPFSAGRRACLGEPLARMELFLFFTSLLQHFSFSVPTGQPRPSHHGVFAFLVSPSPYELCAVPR
Chain of CYP2D6 (P10635 whole entry): as above
Chain of Cytochrome P450 2C19 (P33261 whole entry): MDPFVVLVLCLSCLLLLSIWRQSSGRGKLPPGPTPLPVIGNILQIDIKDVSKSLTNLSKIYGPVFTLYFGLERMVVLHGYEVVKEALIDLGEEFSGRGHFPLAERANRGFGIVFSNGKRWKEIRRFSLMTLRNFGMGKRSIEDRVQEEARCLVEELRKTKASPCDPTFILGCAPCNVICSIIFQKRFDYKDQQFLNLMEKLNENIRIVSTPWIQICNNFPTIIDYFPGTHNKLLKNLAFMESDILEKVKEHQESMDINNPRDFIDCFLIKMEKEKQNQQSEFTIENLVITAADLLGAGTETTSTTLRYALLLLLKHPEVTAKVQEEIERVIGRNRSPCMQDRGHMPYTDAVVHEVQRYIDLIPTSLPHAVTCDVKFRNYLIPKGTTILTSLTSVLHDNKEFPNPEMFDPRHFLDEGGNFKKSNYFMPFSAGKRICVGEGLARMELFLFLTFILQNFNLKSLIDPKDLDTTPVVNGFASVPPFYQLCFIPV
Chain of CYP2C19 (P33261 whole entry): as above
Chain of CYP2C9 (P11712 whole entry): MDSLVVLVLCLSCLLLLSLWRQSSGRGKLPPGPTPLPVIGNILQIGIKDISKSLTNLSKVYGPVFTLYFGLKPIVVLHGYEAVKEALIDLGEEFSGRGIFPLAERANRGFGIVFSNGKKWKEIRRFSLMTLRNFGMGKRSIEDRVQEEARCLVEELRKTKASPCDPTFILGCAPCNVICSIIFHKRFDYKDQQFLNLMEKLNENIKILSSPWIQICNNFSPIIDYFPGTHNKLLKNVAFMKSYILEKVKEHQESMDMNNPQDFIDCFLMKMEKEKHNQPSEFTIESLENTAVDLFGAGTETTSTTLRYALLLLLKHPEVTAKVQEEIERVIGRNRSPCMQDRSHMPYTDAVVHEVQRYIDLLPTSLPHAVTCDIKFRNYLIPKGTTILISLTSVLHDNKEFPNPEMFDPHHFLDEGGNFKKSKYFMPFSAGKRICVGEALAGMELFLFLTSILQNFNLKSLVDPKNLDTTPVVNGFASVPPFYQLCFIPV
Chain of Cytochrome P450 2C9 (P11712 whole entry): as above
Chain of Cytochrome P450 3A4 (P08684 whole entry): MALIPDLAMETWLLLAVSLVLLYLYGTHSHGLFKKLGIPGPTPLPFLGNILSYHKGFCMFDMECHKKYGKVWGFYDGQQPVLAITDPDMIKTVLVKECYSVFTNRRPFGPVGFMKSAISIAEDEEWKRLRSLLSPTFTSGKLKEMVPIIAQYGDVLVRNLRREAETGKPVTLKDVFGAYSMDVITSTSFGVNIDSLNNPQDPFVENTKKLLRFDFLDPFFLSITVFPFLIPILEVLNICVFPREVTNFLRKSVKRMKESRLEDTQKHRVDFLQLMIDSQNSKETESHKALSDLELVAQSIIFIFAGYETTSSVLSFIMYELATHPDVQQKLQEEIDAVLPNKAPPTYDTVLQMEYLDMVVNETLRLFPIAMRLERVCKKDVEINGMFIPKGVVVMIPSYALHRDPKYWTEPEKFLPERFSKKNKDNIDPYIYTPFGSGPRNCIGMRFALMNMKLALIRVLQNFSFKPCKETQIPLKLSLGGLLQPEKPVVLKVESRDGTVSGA
Chain of CYP3A4 (P08684 whole entry): as above

Compound `CN(C/C=C\CN)C[C@H]1O[C@@H](n2cnc3c(N)ncnc32)[C@H](O)[C@@H]1O` yielded a Partition coefficient in data set [1] of 0.28. For the same compound, the results for the Cmax in data set [2] and in data set [9] were 80 ng/mL and 44800 ng/mL, respectively. Besides, the CLint scaled in data set [3] was under 11 mL/min/kg; in data set [6], under 11 mL/min/kg; in data set [16] it was under 4.2 mL/min/kg; in [17], under 4.2 mL/min/kg. In addition, the fraction unbound at 4 h in [4] is 0.271; in data set [19], 0.302. The same compound gave a Kp in the data set “in vivo” of 1.7. The remaining at 4 h in [5] and in data set [23] was 100% each time. The values for the Survival in data set [7], in [14] and in data set [24] were over 40 days, over 30 days and over 40 days, respectively. Moreover, the Papp at 4 h in data set [8] stood at 0.13 ×10⁻⁶ cm/s. In addition, in data set [10], the Papp B→A was found to be 2.7 ×10⁻⁶ cm/s. Moreover, the half-life in [11] is 2.48 h. The IC50 was over 5 µM against Cytochrome P450 2D6; over 5 µM against Cytochrome P450 2C19; over 5 µM against Cytochrome P450 2C9; 0.0014 µM in data set [22]; over 5 µM against Cytochrome P450 1A2; over 5 µM against Cytochrome P450 3A4. The result in data set [12] was Active. In data set [13], this compound registered a kinetic solubility of over 47 µg/mL. Moreover, the values for the AUC in data set [15] and in data set [20] were 360 ng·h/mL and 20700 ng·h/mL, respectively. For the same compound, in [18], the Papp A→B amounted to 3.25 ×10⁻⁶ cm/s. Besides, in data set [21], the Stability is reported as 100%.
`N=C(N)c1ccc(OCCCCCOc2ccc(C(=N)N)cc2)cc1` [PENTAMIDINE]: the Survival in [25] was over 40 days. The outcome in [26] was Active.
For `CN(C/C=C\CN)C[C@H]1O[C@@H](n2cnc3c(N)nc(Cl)nc32)[C@H](O)[C@@H]1O`, the Cmax was determined as 110 ng/mL in [2] and 39000 ng/mL in data set [9]. Further, the CLint scaled in [3] was under 11 mL/min/kg; in data set [6], under 11 mL/min/kg; in [16] it was under 4.2 mL/min/kg; in data set [17], under 4.2 mL/min/kg. For the same compound, the values for the fraction unbound at 4 h in data set [4] and in [19] were 0.61 and 0.578, respectively. Besides, the Kp in the data set “in vivo” stood at 1.79. This compound also gave a half-life in data set [11] of 1.66 h. The IC50 was over 5 µM on CYP2D6; over 5 µM on CYP2C19; over 5 µM at CYP2C9; 0.259 µM in [22]; over 5 µM against CYP1A2; over 5 µM at CYP3A4. For the same compound, in data set [13], the kinetic solubility was over 51 µg/mL. Also, the results for the AUC in [15] and in [20] were 400 ng·h/mL and 22100 ng·h/mL, respectively.
